Test results: ChEMBL document CHEMBL4673181, “An investigation of the antileishmanial properties of semi-synthetic saponins” (RSC Med Chem, 2020)

Legend:
Leishmania mexicana [1] = test: Antileishmanial activity against axenic amastigote stage of Leishmania mexicana (MNYC/BZ/62/M379) assessed as induction of parasite killing incubated for 24 hrs by alamar blue dye based fluorescence analysis; type: functional; details: read-out: ED50 (the source's name)
Outline: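 L. mexicana axenic amastigotes (from promastigotes by pH/temperature shift; Schneider's with 20% HIFBS) at 4x10⁵ mL⁻¹, exposed to three-fold dilutions from 50 μM to 0.21 μM for 24 h at 33 °C in sealed plates. alamarBlue then added for another 24 h, fluorescence read at 560/600 nm. Amphotericin B (50 μM) positive, DMSO negative control. Duplicates on four occasions, EC₅₀ fitted.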

Leishmania mexicana [2] = test: Antileishmanial activity against axenic amastigote stage of Leishmania mexicana (MNYC/BZ/62/M379) assessed as inhibition of parasite proliferation at 50 uM incubated for 24 hrs by alamar blue dye based fluorescence analysis; type: functional
Outline: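 Primary single-point screen at 50 μM, in duplicate. Axenic L. mexicana amastigotes at 4x10⁵ mL⁻¹ incubated with compound 24 h at 33 °C in sealed plates, then alamarBlue for a further 24 h at the same temperature. Viability read by fluorescence at 560/600 nm against amphotericin B (50 μM) and DMSO controls.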

SMILES	EC50 (Leishmania mexicana [1])	inhibition at 50 µM (Leishmania mexicana [2])
CC1(C)CC[C@]2(C(=O)O)CC[C@]3(C)C(=CC[C@@H]4[C@@]5(C)CC[C@H](O[C@@H]6OC[C@H](O)[C@H](O)[C@H]6O)[C@@](C)(CO)[C@@H]5CC[C@]43C)[C@@H]2C1	> 50 µM	≥ 95%
CC1(C)CC[C@]2(NC(=O)N[C@H]3C(O)O[C@H](CO)[C@@H](O)[C@@H]3O)CC[C@]3(C)C(=CC[C@@H]4[C@@]5(C)CC[C@@H]6OC(C)(C)OC[C@@]6(C)[C@@H]5CC[C@]43C)[C@@H]2C1 (some centres not stated)	> 50 µM	≥ 95%
CN1CCN(C(=O)[C@@H]2CCCN2C(=O)N[C@]23CCC(C)(C)C[C@H]2C2=CC[C@@H]4[C@@]5(C)CC[C@@H]6OC(C)(C)OC[C@@]6(C)[C@@H]5CC[C@@]4(C)[C@]2(C)CC3)CC1	32.4 µM	≥ 95%
CC1(C)CC[C@]2(NC(=O)N3CCC[C@H]3CO)CC[C@]3(C)C(=CC[C@@H]4[C@@]5(C)CC[C@@H]6OC(C)(C)OC[C@@]6(C)[C@@H]5CC[C@]43C)[C@@H]2C1	26.2 µM	≥ 95%
COC(=O)[C@]12CCC(C)(C)C[C@H]1C1=CC[C@@H]3[C@@]4(C)CC[C@@H]5O[C@H](CC6O[C@H]([C@H](C)O)[C@@H](O)[C@@H]6O)OC[C@@]5(C)[C@@H]4CC[C@@]3(C)[C@]1(C)CC2 (some centres not stated)	> 50 µM	≥ 95%
CC1(C)CC[C@]2(C(=O)O)CC[C@]3(C)C(=CC[C@@H]4[C@@]5(C)CC[C@@H]6O[C@H]([C@H](O)[C@@H](O)[C@@H](O)CO)OC[C@@]6(C)[C@@H]5CC[C@]43C)[C@@H]2C1	14.6 µM	≥ 95%
CC1(C)CC[C@]2(C(=O)OCC(=O)c3ccccc3)CC[C@]3(C)C(=CC[C@@H]4[C@@]5(C)CC[C@H](O)[C@@](C)(CO)[C@@H]5CC[C@]43C)[C@@H]2C1	45.9 µM	≥ 95%
CN(C[C@H](O)[C@@H](O)[C@H](O)[C@H](O)CO)C(=O)N[C@]12CCC(C)(C)C[C@H]1C1=CC[C@@H]3[C@@]4(C)CC[C@@H]5OC(C)(C)OC[C@@]5(C)[C@@H]4CC[C@@]3(C)[C@]1(C)CC2	19.9 µM	≥ 95%
CC1(C)CC[C@]2(NC(=O)N3CCCNCC3)CC[C@]3(C)C(=CC[C@@H]4[C@@]5(C)CC[C@@H]6OC(C)(C)OC[C@@]6(C)[C@@H]5CC[C@]43C)[C@@H]2C1	> 50 µM	≥ 95%
CC1(C)CC[C@]2(C(=O)O)CC[C@]3(C)C(=CC[C@@H]4[C@@]5(C)CC[C@@H]6OCOC[C@@]6(C)[C@@H]5CC[C@]43C)[C@@H]2C1	14.9 µM	≥ 95%
CC1(C)CC[C@]2(NC(=O)NCCN3CCCC3)CC[C@]3(C)C(=CC[C@@H]4[C@@]5(C)CC[C@@H]6OC(C)(C)OC[C@@]6(C)[C@@H]5CC[C@]43C)[C@@H]2C1	> 50 µM	≥ 95%
CC1(C)CC[C@]2(C(=O)OCc3ccccc3)CC[C@]3(C)C(=CC[C@@H]4[C@@]5(C)CC[C@H](O)[C@@](C)(CO)[C@@H]5CC[C@]43C)[C@@H]2C1	> 50 µM	≥ 95%
CC1(C)CC[C@]2(C(=O)OCc3ccc([N+](=O)[O-])cc3)CC[C@]3(C)C(=CC[C@@H]4[C@@]5(C)CC[C@H](O)[C@@](C)(CO)[C@@H]5CC[C@]43C)[C@@H]2C1	36.2 µM	≥ 95%
CCOCc1ccc(C2OC[C@@]3(C)[C@@H]4CC[C@]5(C)[C@H](CC=C6[C@@H]7CC(C)(C)CC[C@]7(C(=O)O)CC[C@]65C)[C@@]4(C)CC[C@@H]3O2)o1 (some centres not stated)	19.2 µM	≥ 95%
C[C@@H]1O[C@@H](O[C@H]2[C@H](O[C@H]3CC[C@@]4(C)[C@@H](CC[C@]5(C)[C@@H]4CC=C4[C@@H]6CC(C)(C)CC[C@]6(C(=O)O)CC[C@]45C)[C@]3(C)CO)OC[C@H](O)[C@@H]2O)[C@H](O)[C@H](O)[C@H]1O [ALPHA-HEDERIN]	19.6 µM	≥ 95%
CC1(C)CC[C@]2(C(=O)O)CC[C@]3(C)C(=CC[C@@H]4[C@@]5(C)CC[C@H](O[C@@H]6O[C@H](CO)[C@@H](O)[C@H](O)[C@H]6O)[C@@](C)(CO)[C@@H]5CC[C@]43C)[C@@H]2C1 [Hederagenin-3-O-beta-D-glucopyranoside]	> 50 µM	≥ 95%
C[C@H](O)[C@H](O)[C@@H](O)[C@@H](O)[C@@H]1OC[C@@]2(C)[C@@H]3CC[C@]4(C)[C@H](CC=C5[C@@H]6CC(C)(C)CC[C@]6(C(=O)O)CC[C@]54C)[C@@]3(C)CC[C@@H]2O1	21.2 µM	≥ 95%

SMILES	EC50 (Leishmania mexicana [1])	inhibition at 50 µM (Leishmania mexicana [2])
CC(=O)OC[C@@]1(C)[C@@H]2CC[C@]3(C)[C@H](CC=C4[C@@H]5CC(C)(C)CC[C@]5(NC(=O)N5CCN(C)CC5)CC[C@]43C)[C@@]2(C)CC[C@@H]1O[C@@H]1OC[C@H](OC(C)=O)[C@H](OC(C)=O)[C@H]1O[C@@H]1O[C@@H](C)[C@H](OC(C)=O)[C@@H](OC(C)=O)[C@H]1OC(C)=O	19.9 µM	≥ 95%
C[C@@H]1O[C@@H](C[C@@H]2OC[C@@]3(C)[C@@H]4CC[C@]5(C)[C@H](CC=C6[C@@H]7CC(C)(C)CC[C@]7(C(=O)O)CC[C@]65C)[C@@]4(C)CC[C@@H]3O2)[C@H](O)[C@H](O)[C@H]1O	13.9 µM	≥ 95%
C[C@H]1O[C@H](C[C@@H]2OC[C@@]3(C)[C@@H]4CC[C@]5(C)[C@H](CC=C6[C@@H]7CC(C)(C)CC[C@]7(C(=O)O)CC[C@]65C)[C@@]4(C)CC[C@@H]3O2)[C@H](O)[C@@H](O)[C@@H]1O	> 50 µM	≥ 95%
CCOC(=O)[C@]12CCC(C)(C)C[C@H]1C1=CC[C@@H]3[C@@]4(C)CC[C@H](O)[C@@](C)(CO)[C@@H]4CC[C@@]3(C)[C@]1(C)CC2	> 50 µM	≥ 95%
CC1(C)CC[C@]2(NC(=O)NCc3cccnc3)CC[C@]3(C)C(=CC[C@@H]4[C@@]5(C)CC[C@@H]6OC(C)(C)OC[C@@]6(C)[C@@H]5CC[C@]43C)[C@@H]2C1	17.5 µM	≥ 95%
C[C@H](O)[C@H](O)[C@@H](O)[C@@H](O)[C@@H]1OC[C@@]2(C)[C@@H]3CC[C@]4(C)[C@H](CC=C5[C@@H]6CC(C)(C)CC[C@]6(CO)CC[C@]54C)[C@@]3(C)CC[C@@H]2O1	26.9 µM	≥ 95%
CC1(C)CC[C@]2(NC(=O)N3CCC[C@H]3CN3CCCC3)CC[C@]3(C)C(=CC[C@@H]4[C@@]5(C)CC[C@@H]6OC(C)(C)OC[C@@]6(C)[C@@H]5CC[C@]43C)[C@@H]2C1	> 50 µM	≥ 95%
CC1(C)CC[C@]2(NC(=O)O)CC[C@]3(C)C(=CC[C@@H]4[C@@]5(C)CC[C@@H]6O[C@H](C[C@H]7O[C@H](CO)[C@@H](O)[C@H](O)[C@@H]7O)OC[C@@]6(C)[C@@H]5CC[C@]43C)[C@@H]2C1	> 50 µM	≥ 95%
CN(C)CCCNC(=O)N[C@]12CCC(C)(C)C[C@H]1C1=CC[C@@H]3[C@@]4(C)CC[C@@H]5OC(C)(C)OC[C@@]5(C)[C@@H]4CC[C@@]3(C)[C@]1(C)CC2	17.5 µM	≥ 95%
CCCOC(=O)[C@]12CCC(C)(C)C[C@H]1C1=CC[C@@H]3[C@@]4(C)CC[C@H](O)[C@@](C)(CO)[C@@H]4CC[C@@]3(C)[C@]1(C)CC2	43.6 µM	≥ 95%
CC1(C)CC[C@]2(C(=O)O)CC[C@]3(C)C(=CC[C@@H]4[C@@]5(C)CC[C@@H]6O[C@H](C[C@H]7O[C@H](CO)[C@H](O)[C@H](O)[C@H]7O)OC[C@@]6(C)[C@@H]5CC[C@]43C)[C@@H]2C1	21.7 µM	≥ 95%
CC(=O)N1CCN(C(=O)N[C@]23CCC(C)(C)C[C@H]2C2=CC[C@@H]4[C@@]5(C)CC[C@@H]6OC(C)(C)OC[C@@]6(C)[C@@H]5CC[C@@]4(C)[C@]2(C)CC3)CC1	26.4 µM	≥ 95%
CC1(C)CC[C@]2(NC(=O)NCCN)CC[C@]3(C)C(=CC[C@@H]4[C@@]5(C)CC[C@@H]6OC(C)(C)OC[C@@]6(C)[C@@H]5CC[C@]43C)[C@@H]2C1	> 50 µM	≥ 95%
CC1(C)CC[C@]2(CO)CC[C@]3(C)C(=CC[C@@H]4[C@@]5(C)CC[C@@H]6O[C@H]([C@H](O)[C@@H](O)[C@H](O)CO)OC[C@@]6(C)[C@@H]5CC[C@]43C)[C@@H]2C1	> 50 µM	≥ 95%
C[C@@H]1O[C@@H](C[C@@H]2OC[C@@]3(C)[C@@H]4CC[C@]5(C)[C@H](CC=C6[C@@H]7CC(C)(C)CC[C@]7(C(=O)O)CC[C@]65C)[C@@]4(C)CC[C@@H]3O2)[C@@H](O)[C@H](O)[C@@H]1O	19.4 µM	≥ 95%
CC1(C)CC[C@]2(NC(=O)N3CCC[C@H]3C(=O)NCCCn3ccnc3)CC[C@]3(C)C(=CC[C@@H]4[C@@]5(C)CC[C@@H]6OC(C)(C)OC[C@@]6(C)[C@@H]5CC[C@]43C)[C@@H]2C1	20.2 µM	≥ 95%
CC1(C)CC[C@]2(CO)CC[C@]3(C)C(=CC[C@@H]4[C@@]5(C)CC[C@@H]6O[C@H]([C@H](O)[C@@H](O)[C@@H](O)CO)OC[C@@]6(C)[C@@H]5CC[C@]43C)[C@@H]2C1		≥ 95%
